Shown are actives, neighbours in structure and some others; about 5.6% of the full set was active somewhere.
aDG glyco act – alpha-DG glycosylation activation. Pro5-aDG cells, alpha-DG glycosylation AlphaScreen (IIH6); 0% Pro5, 100% B10-LARGE cell signal. activation, % at 10 µM. hit rate 0.22% among 360,000;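 active = activation of at least 8% versus controls, or a plate z-score of at least 8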;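 note: Pro5 are CHO cells carrying HIG-tagged alpha-DG that lacks glycosylation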
NR3A LBD binder – modulates the human NR3A ligand-binding domain; NR3A LBD differential scanning fluorimetry, Tm shift; 0% = protein alone, 100% = glycine-bound protein; Tm shift relative to glycine control, % at 25 µM; hit rate 2.5% among 340,000; AID 1259313;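 active = melting temperature shift of at least 10% of the positive control shift, at one fixed dose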
UPR XBP1 act – activators of adaptive arm of unfolded protein response (XBP1) | activation, % at 20 µM | hit rate 0.33% among 330,000 | AID 463104 | CHO-XBP1 luciferase reporter, IRE1-XBP1 UPR activation, luminescence; percent of tunicamycin response, DMSO as zero;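 active = versus positive control, 20 µM dose yields 30% or more activation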;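 note: 100% = tunicamycin at 10 µg/mL and 0% = DMSO only wells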
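Material: CHO-XBP1 cells stably carrying IRE1-XBP1-driven luciferase reporter / Amount: 1000 cells per well / Compound: 20 µM, 1% DMSO / Times: 6 h treatment, 37 °C / Detection: luciferase luminescence / Measure: % activation of reporter signal versus tunicamycin and DMSO controls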
CHOP UPR activ – activators of apoptotic arm of unfolded protein response (CHOP); CHO-CHOP luciferase reporter, UPR activation, luminescence; percent of tunicamycin response over DMSO baseline; activation, % at 10 µM; hit rate 0.34% among 330,000; AID 449763;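 active = at 10 µM dose, activation of 40% or more, normalized to positive control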;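 note: 100% = tunicamycin at 10 µg/mL and 0% = DMSO alone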
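Dosing – one dose, 10 µM in 0.5% DMSO · System – CHO-CHOP cells, stable luciferase reporter of PERK-eIF2a-CHOP signalling · Input – 500 cells/well · Control set – tunicamycin 10 µg/mL final as positive, DMSO-only wells as negative · Timing – 6 h compound treatment, 37 °C · Measure – % activation vs tunicamycin · Technique – luminescence read with Steady-Glo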
CHOP inhibitor – blocks CHOP induction under ER stress; CHO-K1 CHOP-promoter luciferase, tunicamycin-induced, 15-18 h; inhibition, % at 10 µM; hit rate 3.8% among 220,000; AID 2732;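 active = compounds that reduced the stress-induced luciferase reporter signal by more than about 70% of percent inhibition, limit read from the data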;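 note: 0% = tunicamycin plus vehicle and 100% = wells without tunicamycin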
MPTP inh – inhibitors of mitochondrial permeability transition pore; isolated mouse mitochondria, Ca2+ swelling absorbance, 30 min; inhibition, % at 10 µM; hit rate 1.4% among 360,000;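 active = inhibition of 50% or more, scaled per plate between neutral and stimulator controls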;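 note: 0% = DMSO wells given calcium and 100% = 1 mM EGTA wells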
Rh123 counter – mitochondrial membrane potential, counter-screen; shares compounds with MPTP inh; isolated mitochondria, Rhodamine 123 fluorescence; inhibition, % at 10 µM; hit rate 78% among 5,000; in the data active = inhibition above about 22%;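 note: 0% = DMSO vehicle and 100% = positive control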
MPTP abs DR – MPTP inhibition, dose response swelling confirmation; shares compounds with MPTP inh; isolated mitochondria swelling, absorbance; IC50, µM; hit rate 58% among 780; AID 651561; in the data active = IC50 below about 20 µM
MPTP cs DR – counter-screen for mitochondrial permeability transition pore inhibitors, dose response; isolated mitochondria counterscreen, fluorescence read-out; AID 651564; shares compounds with MPTP inh; hit rate 49% among 780; IC50, µM; in the data active = IC50 below about 80 µM
An asterisk follows results filed as active.

For CCNC(=O)NC(=O)COC(=O)c1cccc(NS(=O)(=O)/C=C/c2ccccc2)c1 the results were aDG glyco act 0, NR3A LBD binder -6, UPR XBP1 act 0, CHOP UPR activ 3, CHOP inhibitor 7 and MPTP inh 2.
Screening O=S(=O)(c1cccc(NC(=S)N2CCN(c3ccc(F)cc3)CC2)c1)C(F)F returned aDG glyco act 0, NR3A LBD binder -4, UPR XBP1 act 2, CHOP UPR activ -1, CHOP inhibitor 36, MPTP inh 67* and Rh123 counter 61*.
`Nc1ncnc2c1nc(Sc1ccc(Cl)cc1)n2C1OC2COP(=O)(O)O[C@@H]2[C@@H]1O` (stereo partly specified) gave CHOP inhibitor -16.
`CCN(CC)c1c(C)nc2ccc(C(=O)NCc3ccc4c(c3)OCO4)cn12` gave aDG glyco act 0 and MPTP inh -3.
Cc1cccc2cc(/C=N/NC(=O)c3ccccc3O)c(Cl)nc12 was read as aDG glyco act 0, NR3A LBD binder 29*, UPR XBP1 act -1, CHOP UPR activ 2, CHOP inhibitor 26, MPTP inh 91* and Rh123 counter 80*.
`CN(C)CC1CCCCC1OC(=O)c1ccc(S(=O)(=O)N(C)c2ccccc2)cc1` (stereo unspecified) gave aDG glyco act 0, NR3A LBD binder -5, UPR XBP1 act -1, CHOP UPR activ -1, MPTP inh 81*, Rh123 counter 0, MPTP abs DR 12* and MPTP cs DR 61*.
For O=C1NC(=S)/C(=C\c2ccc(-c3ccccc3Cl)o2)S1 the results were aDG glyco act 0, NR3A LBD binder 3, CHOP inhibitor 69, MPTP inh 91* and Rh123 counter 37*.
For O=C1CC(c2ccc(F)cc2)C(n2cncn2)C(O)=C1C1NCCc2ccccc21 (stereo unspecified) the results were aDG glyco act 0, NR3A LBD binder -1, UPR XBP1 act 1, CHOP UPR activ 0, CHOP inhibitor -2 and MPTP inh -1.
COc1ccc(C(=O)N(C)CC2CCN(CCc3cccc(C(F)(F)F)c3)CC2)cc1C was read as aDG glyco act 0, NR3A LBD binder -2, UPR XBP1 act -2, CHOP UPR activ -2, MPTP inh 53*, Rh123 counter -3, MPTP abs DR 12* and MPTP cs DR 42*.
`O=C(Nc1cccc(S(=O)(=O)NC2=NCCCCC2)c1)c1ccc(Cl)cc1` gave aDG glyco act 2, NR3A LBD binder 2, UPR XBP1 act -4, CHOP UPR activ 0 and MPTP inh -2.
`COc1ccc(NC(=O)CCC(=O)c2cccs2)cc1Cl` gave aDG glyco act 0, NR3A LBD binder 0, UPR XBP1 act 3, CHOP UPR activ 2 and MPTP inh 2.
Screening CCOc1ccc(OCc2cccc(C(=O)Nc3ccc(CN4CCCCC4)cc3)c2)cc1 returned aDG glyco act -1, NR3A LBD binder -2, UPR XBP1 act -7, CHOP UPR activ -1, CHOP inhibitor 61, MPTP inh 87*, Rh123 counter -12, MPTP abs DR 2.4* and MPTP cs DR 43*.
Screening O=C(NNc1cccc(Cl)n1)Nc1cccc(C(F)(F)F)c1 returned aDG glyco act 0, NR3A LBD binder -3, UPR XBP1 act -3, CHOP UPR activ 1, CHOP inhibitor 65, MPTP inh 70* and Rh123 counter 72*.
`Cc1ccccc1Nc1nc(Nc2ccccc2C)nc(SC2=NCCS2)n1` gave aDG glyco act 0, NR3A LBD binder -7, UPR XBP1 act -3, CHOP UPR activ -2, CHOP inhibitor 57 and MPTP inh 1.
`O=C(NCCCN1CCc2ccccc2C1)Nc1ccc(Br)cc1` gave aDG glyco act 0, NR3A LBD binder 2, UPR XBP1 act 1, CHOP UPR activ 2, CHOP inhibitor 19, MPTP inh 93* and Rh123 counter 103*.
For CCOP(=O)(OCC)C(NC(=O)Nc1ccc(C)c(Cl)c1)c1ccccc1 (stereo unspecified) the results were aDG glyco act 0, NR3A LBD binder 24*, UPR XBP1 act -4, CHOP UPR activ -1, CHOP inhibitor 24, MPTP inh 84* and Rh123 counter 84*.
For CC(C)c1nc(SCc2c(F)cccc2Cl)c2c(=O)n(C)c(=O)n(C)c2n1 the results were aDG glyco act 0, NR3A LBD binder -1, UPR XBP1 act 6, CHOP UPR activ 4, CHOP inhibitor 64, MPTP inh 94*, Rh123 counter -6, MPTP abs DR >100 and MPTP cs DR >80.
`CCOC(=O)CCc1nc2ccccc2[nH]1` gave aDG glyco act 0, NR3A LBD binder 3, UPR XBP1 act 1, CHOP UPR activ 1, CHOP inhibitor 19 and MPTP inh 0.
`COc1cc(C)c(Cl)cc1S(=O)(=O)NCc1ccco1` gave aDG glyco act 0, NR3A LBD binder 3, UPR XBP1 act -2, CHOP UPR activ 3, CHOP inhibitor -16 and MPTP inh 2.
For Cc1nc2ccc(S(=O)(=O)NCC(=O)N(C)Cc3ccccc3)cc2s1 the results were aDG glyco act 0, NR3A LBD binder -1, UPR XBP1 act 1, CHOP UPR activ 1, CHOP inhibitor 27 and MPTP inh 1.
Screening CCOc1ccc(NC(=O)C2CCN(C(=O)C3CC(=O)N(c4ccc(C)cc4)C3)CC2)cc1 (stereo unspecified) returned aDG glyco act 0, NR3A LBD binder -2, UPR XBP1 act -7, CHOP UPR activ 0 and MPTP inh 0.
O=C(Oc1ccc(/C=N/NC(=O)c2ccccc2F)cc1)c1ccccc1 was read as aDG glyco act 0, NR3A LBD binder 1, UPR XBP1 act 10, CHOP UPR activ 4 and MPTP inh 0.
Screening Cc1ccc(NC(=O)Cn2c(O)c(N=NC(=O)c3ccncc3)c3ccccc32)cc1 returned aDG glyco act 0, NR3A LBD binder 0, UPR XBP1 act -2, CHOP UPR activ 20, CHOP inhibitor 52 and MPTP inh 1.
Screening COc1ccc(Nc2nc(N)nc(CN3CCOCC3)n2)cc1 returned aDG glyco act 0, NR3A LBD binder 2, UPR XBP1 act -2, CHOP UPR activ 0, CHOP inhibitor 25 and MPTP inh 0.
O=C1c2ccccc2C(c2nnnn2Cc2ccccc2)N1Cc1ccco1 (stereo unspecified) was read as aDG glyco act 0 and MPTP inh 0.
`CC(Oc1ccc(Cl)cc1Cl)C(=O)Nc1ccncc1` (stereo unspecified) gave aDG glyco act 0, NR3A LBD binder -1, UPR XBP1 act -3, CHOP UPR activ 0, MPTP inh 77* and Rh123 counter 74*.
